In ChEMBL document CHEMBL3576816, “5'-Silylated 3'-1,2,3-triazolyl Thymidine Analogues as Inhibitors of West Nile Virus and Dengue Virus” (J Med Chem, 2015):
Activity calls are given as the source filed them. The calls are words filed in the database; no cut-off is given here.

Legend:
[1] = Cytotoxicity against BHK cells infected with Dengue virus replicon assessed as cell viability at 10 uM after 3 days by CellTiter 96 aqueous one solution cell proliferation assay relative to control; format: cell-based, Mesocricetus auratus; conditions: hamster, bhk, 72 h, 10 µM
Procedure, shortened: (§1)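 DENV replicon BHK cells, 1.5 × 10^3/well, plated without antibiotic selection; next day compound in DMSO (10 μM final for screening, or eight serial dilutions), 3 days at 37°C, 5% CO2. Tetrazolium (MTS-type) reagent, absorbance 450 nm, triplicate means versus DMSO wells; CC50 = 50% reduction in proliferation; CC50s mean ± SD of two experiments, top dose 200 μM.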

dengue virus type 3 = experiment: Displacement of [3H]-SAM from biotinylated Dengue virus 3 methyltransferase expressed in Escherichia coli at 20 uM preincubated for 20 mins followed by [3H]-SAM addition measured after 15 mins by scintillation counting analysis
Procedure, shortened: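 Biotinylated refolded E. coli-expressed DENV3 MTase (580 nM) with SPA beads (1.5 mg/mL) and 20 μM competitor (compound, SAM or sinefungin) in Tris pH 7.5 buffer with NaCl, KCl, MgCl2, MnCl2, CHAPS, 20 min at 23°C; 3H-SAM (425 nM) added, 15 min at 23°C, centrifuged, scintillation proximity counting.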

[2] = tested on: Human immunodeficiency virus 1; experiment: Antiviral activity against HIV1; format: functional, organism-based
Dengue virus [3] = experiment: Antiviral activity against Dengue virus infected in BHK pD2-hRucPac-2ATG cells assessed as inhibition of viral replication at 10 uM after 3 days by luciferase reporter gene assay relative to control; format: functional; conditions: 72 h
Procedure, shortened: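 Renilla luciferase-bearing DENV subgenomic replicon BHK cells, kept on 3 μg/mL puromycin, seeded at 1.5 × 10^3/well without selection. Next day, 10 μM final compound in DMSO added to triplicate wells; MPA 1 μM as control inhibitor. After 3 days, medium swapped for live-cell Renilla substrate (1:1000, phenol-red-free DME, 10% FBS). Luminescence read; triplicate mean compared with DMSO-only wells.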

West Nile virus [4] = experiment: Antiviral activity against West Nile virus infected in BHK-WII RepRen1B cells assessed as inhibition of viral replication at 10 uM after 3 days by luciferase reporter gene assay relative to control; format: functional; conditions: 72 h
Procedure, shortened: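 Compound (DMSO, 10 μM final) added next day in triplicate; lycorine 1 μM served as control inhibitor. Three days on, live-cell Renilla substrate (1:1000 in phenol-red-free DME, 10% FBS) replaced medium. Luminescence measured; triplicate means compared with DMSO-alone wells.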

dengue virus type 2 [5] = experiment: Antiviral activity against Dengue virus type 2 New Guinea C infected in African green monkey Vero cells assessed as reduction in viral titer at 10 uM after 2 days by Giemsa staining assay relative to control; format: functional; parameters: scale not given: the % may be the effect or the level left
Procedure, shortened: (§2)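 Vero cells, 4 × 10^5/well, infected with DENV-2 New Guinea C at MOI 0.2 for 2 h at 37°C, washed, then compound added (10 μM; MPA 1.0 μM). Supernatant taken after 2 days, clarified, 10-fold dilutions plaqued on Vero under methylcellulose for 5 days, fixed, Giemsa-stained; titer as PFU/mL, percent reduction; 10 μM from two experiments, 1.0 μM from one.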

Human betaherpesvirus 5 = experiment: Antiviral activity against Human cytomegalovirus; format: functional, organism-based
[6] = Cytotoxicity against BHK cells infected with West Nile virus replicon assessed as cell viability after 3 days by CellTiter 96 aqueous one solution cell proliferation assay; format: cell-based, Mesocricetus auratus; conditions: hamster, 72 h
Procedure, shortened: as §1, with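 “WNV” for “DENV”, “about 3” for “1.5”, “Tetrazolium” for “Tetrazolium (MTS-type)”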

West Nile virus [7] = experiment: Antiviral activity against West Nile virus infected in BHK-WII RepRen1B cells assessed as inhibition of viral replication after 3 days by luciferase reporter gene assay; format: functional, organism-based; conditions: 72 h
[8] = Cytotoxicity against BHK cells infected with West Nile virus replicon assessed as cell viability at 10 uM after 3 days by CellTiter 96 aqueous one solution cell proliferation assay relative to control; format: cell-based, Mesocricetus auratus; conditions: hamster, bhk, 72 h, 10 µM
Procedure, shortened: as §1, with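 “WNV” for “DENV”, “about 3” for “1.5”, “Tetrazolium” for “Tetrazolium (MTS-type)”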

[9] = Cytotoxicity against BHK cells infected with Dengue virus replicon assessed as cell viability after 3 days by CellTiter 96 aqueous one solution cell proliferation assay; format: cell-based, Mesocricetus auratus; conditions: hamster, 72 h; procedure, shortened: as §1
[10] = molecular target: Human immunodeficiency virus type 1 reverse transcriptase (Human immunodeficiency virus 1) (UniProt Q72547); experiment: Inhibition of HIV1 reverse transcriptase
Dengue virus [11] = experiment: Antiviral activity against Dengue virus infected in BHK pD2-hRucPac-2ATG cells assessed as inhibition of viral replication after 3 days by luciferase reporter gene assay; format: functional, organism-based; conditions: 72 h
Procedure, shortened: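 BHK DENV subgenomic replicon line carrying Renilla luciferase, kept on 3 μg/mL puromycin; 1.5 × 10^3 cells/well plated without selection, compounds in DMSO added next day to triplicate wells, at 10 μM final for screening or eight serial dilutions. Live-cell Renilla substrate after 3 days, luminescence versus DMSO wells; EC50 = 50% luciferase reduction; MPA 1 μM control.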

[12] = tested on: unidentified influenza virus; experiment: Antiviral activity against Influenzae virus; format: functional, organism-based
Hepatitis C virus = experiment: Antiviral activity against HCV; format: functional, organism-based; conditions: Hepacivirus hominis
dengue virus type 2 [13] = experiment: Antiviral activity against Dengue virus type 2 New Guinea C infected in African green monkey Vero cells assessed as reduction in viral titer at 1 uM after 2 days by Giemsa staining assay relative to control; format: functional; parameters: scale not given: the % may be the effect or the level left; procedure, shortened: as §2

| Structure (SMILES) | Activity [1] | inhibition (dengue virus type 3) | Activity [2] | inhibition at 10 µM (Dengue virus [3]) | inhibition at 10 µM (West Nile virus [4]) | Activity (dengue virus type 2 [5]) | Activity (Human betaherpesvirus 5) | CC50 [6] | EC50 (West Nile virus [7]) | Activity [8] | CC50 [9] | inhibition [10] | EC50 (Dengue virus [11]) | Activity [12] | Activity (Hepatitis C virus) | Activity (dengue virus type 2 [13]) |
| --- | --- | --- | --- | --- | --- | --- | --- | --- | --- | --- | --- | --- | --- | --- | --- | --- |
| COc1ccc2cc(-c3cn([C@H]4C[C@H](n5cc(C)c(=O)[nH]c5=O)O[C@@H]4CO[Si](C)(C)C(C)(C)C)nn3)ccc2c1 | 96% | Active | inactive | 57% | 92% | 98% | inactive | > 200 µM | 7.4 µM | 100% | 21 µM | inactive | 8.4 µM | inactive | inactive | – |
| COc1c(C)c2c(c(O)c1C/C=C(\C)CCC(=O)O)C(=O)OC2 [MYCOPHENOLIC ACID] | – | – | – | – | – | – | – | – | – | – | – | – | – | – | – | 68% |
| COc1ccc2cc(-c3cnnn3[C@H]3C[C@H](n4cc(C)c(=O)[nH]c4=O)O[C@@H]3CO[Si](C)(C)C(C)(C)C)ccc2c1 | 86% | Active | inactive | 85% | 97% | – | inactive | 13 µM | 2.9 µM | 100% | 7.9 µM | inactive | 7.3 µM | inactive | inactive | – |
| Cc1cn([C@H]2C[C@H](NC(=O)CCCCc3ccc(F)cc3)[C@@H](CO[Si](C)(C)C(C)(C)C)O2)c(=O)[nH]c1=O | – | Active | – | – | – | 67% | – | 23 µM | 15 µM | – | 22 µM | – | 9.6 µM | – | – | – |
